# Hits are enriched below; roughly 8.8% of the tested compounds scored in any of these assays.
# M1 antagonist: antagonists of rat M1 muscarinic receptor; P08482; CHO-M1 cells, Fluo-4 calcium, ACh EC80 antagonist mode; active compounds read low; B-score at 10 µM; 3.4% of 64,000 active; AID 628;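 active means calcium fluorescence response, raw or row-and-column corrected B-score, differing from the plate sample mean either way at a set confidence level, mostly lower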
# Target sequence (P08482 whole entry, looked up): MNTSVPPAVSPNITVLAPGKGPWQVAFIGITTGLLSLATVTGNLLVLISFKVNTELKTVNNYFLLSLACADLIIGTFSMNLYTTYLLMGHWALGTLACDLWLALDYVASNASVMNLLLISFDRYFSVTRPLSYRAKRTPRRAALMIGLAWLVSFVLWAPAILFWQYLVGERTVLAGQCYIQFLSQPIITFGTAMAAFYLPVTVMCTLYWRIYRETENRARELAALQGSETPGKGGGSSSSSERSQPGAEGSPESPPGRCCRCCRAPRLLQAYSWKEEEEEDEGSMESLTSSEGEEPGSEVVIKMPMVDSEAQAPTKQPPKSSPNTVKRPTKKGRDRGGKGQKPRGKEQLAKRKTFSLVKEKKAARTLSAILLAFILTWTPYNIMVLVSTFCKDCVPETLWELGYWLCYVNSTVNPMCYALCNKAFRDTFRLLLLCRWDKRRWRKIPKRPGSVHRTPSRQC
# SF-1 act: SF-1 (human) activation; 1.9% of 65,000 active; AID 522; Q13285; CHO-K1 Gal4-SF-1 LBD luciferase reporter; % increase over DMSO SF-1-specific signal; activation, % at 10 µM;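 active means activation above the mean activation of all tested compounds plus 3 SD, cut at about 50% in these data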
#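 Assay system – CHO-K1 cells with Gal4–hSF-1 LBD chimera plus Gal4-driven luciferase · Quantity – 4,000 cells per well · Times – compound added 1 h post-seeding, 20 h exposure at 37 °C, 5% CO2 · Measured by – luciferase light emission · Benchmarks – DMSO and mock-transfected background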
# S1P3 ag: agonists of human S1P3 receptor; S1P3 NFAT-BLA reporter cells, agonism, FRET ratio; relative to 1 µM S1P, basal subtracted; activation, % at 4.5 µM; 0.1% of 60,000 active;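 active means activation above the screen-wide mean plus 3 SD, cut at about 4.5% in these data, passing the limit was not always enough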
#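 Benchmarks: high control 1 µM S1P / System: stable CHO line with human S1P3, Gα16, NFAT-BLA reporter / Dosing: single compound concentration, 4.5 µM final / Timing: 4 h compound at 37 °C, 2 h substrate at RT / Measured by: FRET β-lactamase substrate fluorescence, excitation 405 nm, 460/535 nm emission ratio, background-subtracted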
# RORA act: activators of human nuclear receptor RORA. P35398. CHO-K1 Gal4-RORA LBD luciferase reporter, luminescence; percent increase over mock-subtracted basal signal. 1.5% of 65,000 active. activation, % at 10 µM;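 active means activation above the mean of all tested compounds plus 3 SD, cut at about 49% in these data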;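 further: 0% = DMSO-treated RORA cells and 100% = added signal equal to DMSO minus mock-transfected cells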
# M1 ag: agonists of M1 muscarinic receptor; CHO-M1 cells, Fluo-4 calcium fluorescence, agonist mode; active compounds read high; B-score at 10 µM; 3% of 64,000 active; AID 626;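 active means fluorescence rise, raw or as B-score row- and column-corrected plate score, outside the 99.7% band of its plate's samples, either direction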
# S1P1 ag-PAM: activates or potentiates agonism at human S1P1 receptor | P21453 | S1P1 CRE-bla cells, forskolin, beta-lactamase FRET, potentiator mode; S1P1 agonist co-added at EC20, 2 nM; 100% = saturating reference agonist, 0% = basal | activation, % at 9.5 µM | 0.57% of 56,000 active | AID 449;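 active means activation above a cutoff set at the mean activation of all tested compounds plus 3 SD, cut at about 54% in these data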;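 further: forskolin at 4 µM as EC80 and the EC20 agonist is SEW2871; 100% = SEW2871 at its EC100 plus forskolin at EC80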
# M1 antag conf: M1 muscarinic receptor (rat) antagonism, confirmed. shares compounds with M1 antagonist. CHO-M1 cells, Fluo-4 calcium, ACh EC80 antagonism; active compounds read low. calcium response (max-min fluorescence) at 10 µM. 43% of 1,700 active;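 active means calcium response below the same-plate mean of wells given acetylcholine alone at its 80%-effect dose, minus 3 SD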;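 further: raw fluorescence intensity difference in arbitrary instrument units and not normalized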
# mGluR4 antag: mGluR4 (human) activity, M1 antagonist secondary assay | fluorescence response (max-min) at 10 µM | shares compounds with M1 antagonist | AID 678 | 0.9% of 1,700 active | CHO-mGluR4 calcium flux, Fluo-4 fluorescence, glutamate EC80; active compounds read low;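 active means fluorescence response below the plate's average for near-maximal glutamate wells, less 3 SD of those wells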;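 further: raw unnormalized fluorescence span taken in the window right after glutamate addition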
# Numbers without * were called inactive; nt = no result given.
SMILES,M1 antagonist,SF-1 act,S1P3 ag,RORA act,M1 ag,S1P1 ag-PAM,M1 antag conf,mGluR4 antag
Nc1nonc1C(=O)NCCNCc1ccccc1OCc1ccccc1F,-0.054,7,-2,19,-1.6,-2,nt,nt
N#CC1=C(N)SC(N)=C(C#N)C1Cc1ccccc1,0.34,-4,-2,-6,-1.6,-14,nt,nt
COc1cc(NC(=O)c2cccs2)ccc1NC(=O)c1ccco1,-2.8*,-1,0,10,1.7,10,628,272
Cc1ccc(C)c(N2CCN(S(=O)(=O)c3ccc4c(c3)OCCO4)CC2)c1,-1*,1,0,2,-0.13,17,641,235
CC1(C)Cc2c(sc3nc(SCC#N)n(C4CCCCC4)c(=O)c23)CO1,0.18,15,1,-5,-0.28,-24,nt,nt
C=CCSc1nc(N)c(C(=O)Nc2ccccc2C)cc1C(N)=O,-3*,-5,-1,-4,0.6,23,614,248
Cc1cc(C)nc(SCC(=O)Oc2ccc3oc(=O)cc(C)c3c2)n1,-2.6*,4,nt,-9,-0.31,nt,685,163
COCc1[nH]nc2c1C(c1ccccc1OC)C(C#N)=C(N)O2 (stereo not given),0.45,-13,-6,-25,-0.77,3,nt,nt
Cc1noc(C)c1COC(=O)c1ccc(S(=O)(=O)NCc2ccco2)cc1,-2.6*,13,1,-9,-0.15,9,371*,194
Cc1cc(=O)n2nc(N3CCCC(C(=O)N4CCc5ccccc54)C3)sc2n1 (stereo not given),-12*,0,0,-10,1.2,4,33*,224
CCN(CC)c1ccc(/C=N/n2nnnc2N)c(O)c1,-0.45,20,-1,26,1.1,-4,nt,nt
CCCOc1ccc2oc(=O)c3c(c2c1)CCCN3C(=O)CN(C)Cc1ccccc1,-6.5*,-13,-1,-1,-0.22,-7,386*,265
CN(C)c1ccc(C2C3C(=O)N(c4ccc(C(=O)O)cc4)C(=O)C3ON2c2ccccc2)cc1 (stereo not given),-2.5*,-10,-3,-1,-0.44,-10,15*,215
CCOC(=O)c1c(-c2cccs2)csc1NC(=O)CSc1ncn[nH]1,-2.7*,29,-1,4,-0.39,24,621,235
CCOC(=O)N1CCC(NC2CCCCCCC2)CC1,-11*,-12,-1,-9,-0.23,-24,100*,219
CCOC(=O)c1c(C)oc2c1cc(O)c1ccccc12,0.11,10,-1,-17,0.59,-19,nt,nt
COCCNc1nc(SCC(=O)N2CCN(c3ccccc3OC)CC2)nc2ccccc12,-3.4*,-4,nt,-8,6.2,nt,503*,222
COc1cc2c(C(=O)NCCCN3CC(C)CC(C)C3)cn(CC(C)C)c(=O)c2cc1OC (stereo not given),-2.5*,27,nt,5,-0.13,nt,499*,238
COc1ccccc1N1CCN(C(=O)C2c3ccccc3Oc3ccccc32)CC1,-1.3*,7,-1,-18,-0.21,17,573,274
CCOC(=O)c1csc(NC(=O)c2ccc(S(=O)(=O)N(C)C)cc2)n1,0,4,nt,16,-0.55,nt,nt,nt
O=C1CCCCCN1C(=O)c1cccc(C(=O)N2CCCCCC2=O)c1,0.005,7,0,22,-0.55,-6,nt,nt
Cc1ccc(Nc2nc(N)nc(CN3CCN(Cc4ccc5c(c4)OCO5)CC3)n2)cc1,-3.5*,-7,-1,10,0.85,nt,524,211
Cc1onc(-c2ccccc2Cl)c1C(=O)Nc1nnc(C(C)C)s1,-2.2*,9,0,20,-0.16,-27,377*,190
CCOC(=O)c1c(NC(=O)CSc2nnc(-c3ccccc3)n2CC)sc(C(C)=O)c1C,-1.2*,10,-1,4,0.058,-25,496,204
COC(=O)c1ccc(CNC(=O)CSc2nc3sc(C)c(C)c3c(=O)n2C)o1,-0.074,-11,-1,2,-0.48,14,nt,nt
SMILES,M1 antagonist,SF-1 act,S1P3 ag,RORA act,M1 ag,S1P1 ag-PAM,M1 antag conf,mGluR4 antag
CC(C)(CSc1nncn1N)NS(=O)(=O)c1ccc(Cl)cc1,-0.025,-5,-1,9,0.26,0,nt,nt
CCOC(=O)C1CCN(S(=O)(=O)c2cc(Br)cc3c2N(C(C)=O)C(C)C3)CC1 (stereo not given),-2.3*,-1,nt,-8,0.43,nt,519,200
c1cncc(-c2nc(NCc3ccco3)c3ccccc3n2)c1,-2.7*,0,0,6,1.4,nt,498*,228
Cc1csc(NC(=O)c2cccc(S(=O)(=O)N3CCCCC3)c2)n1,0.27,-1,0,-10,0.0094,-17,nt,nt
Cc1ccc(NC(=O)CCN2CCN(C/C=C/c3ccccc3)CC2)cc1C,-1.3,8,-1,-11,-0.21,-1,nt,nt
COC(=O)N1CC(C)N(C(=O)OC)CC1C (stereo not given),0.41,7,0,-4,2.6,nt,nt,nt
Cc1ccc(F)c(NC=C2C(=O)OC(C)(C)OC2=O)c1,nt,2,-1,-22,nt,-25,nt,nt
Cn1c(SCC(=O)Nc2nccs2)nnc1-c1ccncc1,-6.1*,5,-1,-3,-0.6,0,662,155
COc1ccc(-c2nc(=S)[nH][nH]2)cc1,0.13,13,0,5,0.19,-20,nt,nt
CCN(CC)C(=O)c1sc(NC(=O)c2ccoc2C)c(C(=O)OC)c1C,0.26,13,0,18,-0.077,-15,nt,nt
CCOC(=O)Nc1ccc2c(c1)N(C(=O)CCN1CCOCC1)c1ccccc1S2,-6.5*,-8,-1,-24,-0.56,-29,434*,236
COC(=O)c1ccc(COc2cccc(OC)c2)o1,-2.4*,-7,nt,11,0.4,nt,602,264
CCOc1ccc2nc(Nc3nc4c(c(=O)[nH]3)CCC4)nc(C)c2c1,0.24,37,0,1,0.29,-9,nt,nt
Cc1ccc(C(=O)CCNc2ccc(F)c(Cl)c2)o1,nt,2,-1,-1,nt,nt,nt,nt
O=C(C1CCCO1)N1CCN(c2c3c(nc4cc(-c5ccc(F)cc5)nn24)CCC3)CC1 (stereo not given),-3.6*,5,0,15,1.2,-16,661,243
CCC(O)(CCN1CCCCC1)c1ccccc1 (stereo not given),-11*,-12,0,7,0.35,-12,111*,213
Cc1ccc(-n2ncc(C#N)c2/N=C/N2CCCCCC2)cc1,-2*,10,1,6,0.5,nt,560*,196

# Compound activity from PubChem.
